{"source": "paper PMC3658146", "about": "(Clinical cancer research : an official journal of the …, 2013)", "key": {"[1]": {"system": "dihydropyrimidine dehydrogenase", "conditions": "stated without reference; cited from earlier work"}, "[2]": {"assay": "Plasma pharmacokinetics after a single oral dose of IPdR", "format": "in vivo, human (patients with advanced malignancies)", "how_it_was_run": "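Patients received a single oral dose of 150, 300, 600, 1200 or 2400 mg, with one patient per level and 6 at 2400 mg. Blood was drawn pre-dose and at 5, 15, 30 min and 1, 2, 4, 10, 24 h, and plasma was kept at −80°C. After solvent deproteinization, IPdR, IdUrd, IP and IUra were measured by C18 LC–MS/MS. BrdUrd and BrUra served as internal standards, with calibration at 0.1–50 μM in control plasma.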"}, "[3]": {"assay": "Urinary recovery of IPdR and metabolites after a single oral dose of IPdR", "format": "in vivo, human (patients with advanced malignancies)", "conditions": "patients receiving 2400 mg of IPdR", "how_it_was_run": "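Urine was collected pre-dose and then at each void over 24 h, with volumes recorded and aliquots stored at −80°C. Samples underwent liquid–liquid extraction and LC–MS/MS for IPdR, IdUrd, IP and IUra, with BrdUrd and BrUra as internal standards. Calibration covered 0.1–50 μM in patient pre-dose urine. Samples above 50 μM were diluted 1:10 and reanalyzed. The quantitation limit was 0.1 μM for IPdR and IdUrd and 0.25 μM for IP and IUra.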"}, "[4]": {"assay": "Safety assessment for 14 days after a single oral dose of IPdR", "format": "in vivo, human (patients with advanced malignancies)", "conditions": "single oral dose 150-2400 mg, 10 patients, 14 days follow-up", "how_it_was_run": "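After a single oral dose on day 1 (150–2400 mg), patients were followed for 14 days. Complete blood counts with differential and serum chemistries were done at baseline, day 2 and day 14, with grading by CTCAE v4.0. Significant toxicity was defined as a drug-related event within 14 days at grade ≥2 non-hematologic (excluding correctable electrolytes), grade ≥2 thrombocytopenia, or grade ≥3 anemia/leucopenia/neutropenia. Each next patient enrolled only after the prior one completed 2 weeks.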"}, "[5]": {"conditions": "athymic mice, ≤ 1500 mg/kg/day for 6 to 14 days; cited from earlier work"}, "[6]": {"conditions": "mice, oral IPdR, sustained for at least 6 hours; cited from earlier work"}, "[7]": {"conditions": "rats, for 28 days; cited from earlier work"}, "[8]": {"conditions": "rats, oral IPdR, sustained for at least 6 hours; cited from earlier work"}, "[9]": {"conditions": "clinical, reason for c.i.v. infusion; cited from earlier work"}, "anaplastic astrocytoma": {"system": "anaplastic astrocytoma", "conditions": "patients with anaplastic astrocytoma, radiation combined with IdUrd; cited from earlier work"}, "ovarian cancer": {"system": "ovarian cancer", "conditions": "patients with ovarian cancer, intraperitoneal IdUrd; cited from earlier work"}, "tumor": {"system": "tumor", "conditions": "c.i.v. IdUrd; cited from earlier work"}}, "note": "Values joined by “and” are separate entries in the source; they are usually repeats but may differ in a detail not shown here. Identical values can stand only once. Like-named read-outs stand apart in the source and are kept apart here."}
{"compound": "O=c1[nH]cc(I)c(=O)[nH]1", "note": "[IUra, 5-iodouracil]", "values": [{"measurement": "effect on the enzyme dihydropyrimidine dehydrogenase", "setting": "[1]", "value": "inhibits"}, {"measurement": "concentration at 10 hours", "setting": "[2]; human, plasma, oral, 2400 mg", "value": "~100000", "unit": "nM"}, {"measurement": "AUC", "setting": "[2]; human, plasma, po, 150 mg", "value": 1, "unit": "µM·h"}, {"measurement": "Cmax", "setting": "[2]; human, plasma, po, 150 mg", "value": 200, "unit": "nM"}, {"measurement": "AUC", "setting": "[2]; human, plasma, po, 300 mg", "value": 4.5, "unit": "µM·h"}, {"measurement": "Cmax", "setting": "[2]; human, plasma, po, 300 mg", "value": 800, "unit": "nM"}, {"measurement": "AUC", "setting": "[2]; human, plasma, po, 600 mg", "value": 17.2, "unit": "µM·h"}, {"measurement": "Cmax", "setting": "[2]; human, plasma, po, 600 mg", "value": 4500, "unit": "nM"}, {"measurement": "AUC", "setting": "[2]; human, plasma, po, 1200 mg", "value": 103, "unit": "µM·h"}, {"measurement": "Cmax", "setting": "[2]; human, plasma, po, 1200 mg", "value": 34200, "unit": "nM"}, {"measurement": "AUC", "setting": "[2]; human, plasma, po, 2400 mg", "value": 1060, "unit": "µM·h"}, {"measurement": "Cmax", "setting": "[2]; human, plasma, po, 2400 mg", "value": 133000, "unit": "nM"}, {"measurement": "time of peak IUra plasma level post IPdR administration", "setting": "[2]; single oral IPdR 2400 mg", "value": "3.3 ± 1.0 hours and 3.3 (± 1.0) hours"}, {"measurement": "detection in urine samples", "setting": "[3]", "value": "detectable"}, {"measurement": "share of the metabolites measured in urine", "setting": "[3]; 24 hours", "value": "90 ± 13", "unit": "%"}]}
{"compound": "O=c1ncc(I)cn1[C@H]1C[C@H](O)[C@@H](CO)O1", "note": "[IPdR, 5-iodo-2-pyrimidinone-2′-deoxyribose]", "values": [{"measurement": "drug-related adverse events", "setting": "[4]", "value": "no drug-related adverse events"}, {"measurement": "toxicities after daily oral doses", "setting": "[5]", "value": "no significant toxicities"}, {"measurement": "plasma concentrations of IPdR", "setting": "[6]", "value": "> 100000", "unit": "nM"}, {"measurement": "IPdR AUC", "setting": "[2]; plasma, single oral IPdR 150 mg, one patient", "value": 3.4, "unit": "μM-hr"}, {"measurement": "IPdR AUC", "setting": "[2]; plasma, single oral IPdR 600 mg, one patient", "value": 8.3, "unit": "μM-hr"}, {"measurement": "IPdR AUC", "setting": "[2]; plasma, single oral IPdR 1200 mg, one patient", "value": 0.7, "unit": "μM-hr"}, {"measurement": "IPdR AUC", "setting": "[2]; plasma, single oral IPdR 2400 mg, mean of 6 patients", "value": 15.6, "unit": "μM-hr"}, {"measurement": "Cmax", "setting": "[2]; read-out: IPdR Cmax, plasma, single oral IPdR 150 mg, one patient", "value": 600, "unit": "nM"}, {"measurement": "Cmax", "setting": "[2]; read-out: IPdR Cmax, plasma, single oral IPdR 600 mg, one patient", "value": 930, "unit": "nM"}, {"measurement": "Cmax", "setting": "[2]; read-out: IPdR Cmax, plasma, single oral IPdR 1200 mg, one patient", "value": 950, "unit": "nM"}, {"measurement": "Cmax", "setting": "[2]; read-out: IPdR Cmax, plasma, single oral IPdR 2400 mg, mean of 6 patients", "value": 4300, "unit": "nM"}, {"measurement": "dose recovered in urine over 24 hours", "setting": "[3]; IPdR and metabolites", "value": "Twelve"}, {"measurement": "detection in urine samples", "setting": "[3]", "value": "detectable"}, {"measurement": "tolerable dose for repeat dose studies", "setting": "[7]", "value": 2000, "unit": "mg/kg/day"}, {"measurement": "plasma concentrations of IPdR", "setting": "[8]", "value": "> 100000", "unit": "nM"}]}
{"compound": "O=c1[nH]c(=O)n([C@H]2C[C@H](O)[C@@H](CO)O2)cc1I", "note": "[IdUrd, 5-iodo-2′-deoxyuridine, reference compound]", "values": [{"measurement": "half-life", "setting": "[9]", "value": "in the order of minutes"}, {"measurement": "median survival", "setting": "anaplastic astrocytoma", "value": 3.2, "unit": "years"}, {"measurement": "patients surviving at 5 years", "setting": "anaplastic astrocytoma", "value": 33, "unit": "%"}, {"measurement": "effect on ascites", "setting": "ovarian cancer", "value": "disappearance of ascites"}, {"measurement": "AUC", "setting": "[2]; human, plasma, po, 150 mg", "value": 1.7, "unit": "µM·h"}, {"measurement": "Cmax", "setting": "[2]; human, plasma, po, 150 mg", "value": 800, "unit": "nM"}, {"measurement": "AUC", "setting": "[2]; human, plasma, po, 300 mg", "value": 0.3, "unit": "µM·h"}, {"measurement": "Cmax", "setting": "[2]; human, plasma, po, 300 mg", "value": 300, "unit": "nM"}, {"measurement": "AUC", "setting": "[2]; human, plasma, po, 600 mg", "value": 3.2, "unit": "µM·h"}, {"measurement": "Cmax", "setting": "[2]; human, plasma, po, 600 mg", "value": 1800, "unit": "nM"}, {"measurement": "AUC", "setting": "[2]; human, plasma, po, 1200 mg", "value": 4.7, "unit": "µM·h"}, {"measurement": "Cmax", "setting": "[2]; human, plasma, po, 1200 mg", "value": 2100, "unit": "nM"}, {"measurement": "AUC", "setting": "[2]; human, plasma, po, 2400 mg", "value": 12.2, "unit": "µM·h"}, {"measurement": "Cmax", "setting": "[2]; human, plasma, po, 2400 mg", "value": 4000, "unit": "nM"}, {"measurement": "half-life", "setting": "[2]; human, plasma, po, 2400 mg", "value": 1.5, "unit": "h"}, {"measurement": "time of peak IdUrd plasma level after IPdR administration", "setting": "[2]; single oral IPdR 2400 mg, 6 patients, mean ± SD", "value": "1.67 ± 1.21", "unit": "h"}, {"measurement": "detection in urine samples", "setting": "[3]", "value": "detectable"}, {"measurement": "patients with tumor shrinkage", "setting": "tumor", "value": "6 out of 11"}]}
{"compound": "O=c1ncc(I)c[nH]1", "note": "[IP, 5-iodo-2-pyrimidinone]", "values": [{"measurement": "detection in urine samples", "setting": "[3]", "value": "detectable"}]}
